The source made the active and inactive calls.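 Rule for the calls: active = inhibition of 30% or more at any tested concentration; inactive = the rest.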
target: M1-family alanyl aminopeptidase PfA-M1 [Plasmodium falciparum 3D7]; assay: PfM1AAP aminopeptidase inhibitors, dose response, biochemical, QFRET, H-Leu-NHMec substrate (AID 588686); settings: recombinant PfM1AAP, H-Leu-NHMec fluorogenic cleavage
In short: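 times = enzyme reaction with compounds for 90 min, room temperature | assay system = recombinant PfM1AAP enzyme | amount = PfM1AAP enzyme at 5 µg/mL final | measure = percent inhibition per dose, IC50 from locked four-parameter fit | repeats = each concentration tested in triplicate | measured by = fluorescence at 370/460 nm | reagent = fluorogenic substrate H-Leu-NHMec at 0.1 mM final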

SMILES	IC50
CN(C)c1ccc(CNC(=O)C2CCN(S(=O)(=O)c3ccc(Br)s3)CC2)cc1	23.8 µM
O=C(NCc1ccc2c(c1)OCO2)C1CCN(S(=O)(=O)c2ccc(-c3cncc4ccccc34)s2)CC1	11.4 µM
CC(C)(C)c1ccc(-c2ccc(S(=O)(=O)N3CCC(C(=O)NCc4ccc5c(c4)OCO5)CC3)s2)cc1	49.9 µM

same assay, conditions: recombinant PfM1AAP, H-Leu-NHMec fluorogenic cleavage; at 100 µM (top of the series)

SMILES	inhibition
CC[C@H](C)[C@H](NS(=O)(=O)c1ccc(Br)s1)C(=O)NCc1ccc(F)cc1	inactive
CC[C@H](C)[C@H](NC(=O)c1ccc([N+](=O)[O-])cc1)C(=O)NCc1ccc(C(F)(F)F)cc1	inactive
O=C(NCc1ccc2c(c1)OCO2)C1CCN(S(=O)(=O)c2ccc(-c3cccc(F)c3)s2)CC1	inactive
COc1ccc(-c2ccc(S(=O)(=O)N3CCC(C(=O)NCc4ccc5c(c4)OCO5)CC3)s2)cc1	inactive
CC[C@H](C)[C@H](NS(=O)(=O)c1ccc(Br)s1)C(=O)O	inactive
COc1cccc(-c2ccc(S(=O)(=O)N3CCC(C(=O)NCc4ccc5c(c4)OCO5)CC3)s2)c1	inactive
CC[C@H](C)[C@H](NC(=O)c1ccc(C(C)(C)C)cc1)C(=O)NCc1ccc(C(F)(F)F)cc1	inactive
CC[C@H](C)[C@H](NS(=O)(=O)c1ccc(Br)s1)C(=O)NCc1ccc(C(F)(F)F)cc1	inactive
CC[C@H](C)[C@H](NC(=O)c1ccc([N+](=O)[O-])cc1)C(=O)NCc1ccc(F)cc1	inactive
CC[C@H](C)[C@H](NC(=O)c1ccc([N+](=O)[O-])cc1)C(=O)NCc1ccccc1	inactive
CC[C@H](C)[C@H](NS(=O)(=O)c1cccs1)C(=O)NCc1ccc(F)cc1	inactive
CC(=O)Nc1cccc(-c2ccc(S(=O)(=O)N3CCC(C(=O)NCc4ccc5c(c4)OCO5)CC3)s2)c1	inactive
O=C(NCc1ccc2c(c1)OCO2)C1CCN(S(=O)(=O)c2ccc(-c3ccccc3)s2)CC1	inactive
